These results are taken from ChEMBL document CHEMBL5113451, “Discovery of 2-thiobenzimidazoles as noncovalent inhibitors of SARS-CoV-2 main protease” (Bioorg Med Chem Lett, 2022).

In experiment [1] the target is T1, Replicase polyprotein 1ab (Severe acute respiratory syndrome coronavirus 2, UniProt P0DTD1). Kind of experiment: Inhibition of His6-tagged SARS-CoV-2 main protease expressed in Escherichia coli BL21 (DE3) using DABCYL-KTSAVLQ1SGFRKM-E(EDANS)-NH2 as substrate preincubated for 15 mins followed by substrate addition by FRET analysis. The gist of the method: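 Inhibitor preincubated 15 min at 30 °C, then dabcyl-edans substrate added. Fluorescence followed at 90 s intervals. […] Three independent experiments.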

The target in experiment [2] is T1, Replicase polyprotein 1ab. Kind of experiment: Inhibition of His6-tagged SARS-CoV-2 main protease expressed in Escherichia coli BL21 (DE3) using DABCYL-KTSAVLQ1SGFRKM-E(EDANS)-NH2 as substrate preincubated for 15 mins followed by substrate addition in presence of Triton-X by FRET analysis.
Experiment [3] addresses Replicase polyprotein 1ab (Severe acute respiratory syndrome coronavirus 2) (UniProt P0DTD1). Kind of experiment: Inhibition of His6-tagged SARS-CoV-2 main protease expressed in Escherichia coli BL21 (DE3) assessed as residual enzyme activity using DABCYL-KTSAVLQ1SGFRKM-E(EDANS)-NH2 as substrate at 50 uM preincubated for 15 mins followed by substrate addition by FRET analysis. An outline of the steps: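 Compound at 50 µM preincubated 15 min at 30 °C before dabcyl-edans peptide added. Fluorescence read every 90 s for about 2.5 h, baseline subtracted.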

As for `O=C(CSc1nc2cc(Cl)ccc2n1Cc1ccccc1)N1CCNC1=O`, the IC50 in experiment [1] and in experiment [2] was 24.2 µM throughout. In addition, the Activity in experiment [3] worked out at 50%.
In experiment [1], `O=C1NCCN1C(=O)C(Cc1ccccc1)Sc1nc2cc(Cl)ccc2n1Cc1ccccc1` (configuration not stated) registered an IC50 of 29.9 µM.
The molecule `O=C(CSc1nc2cc(Cl)c(O)cc2n1Cc1ccccc1)N1CCOC1=O` registered a concentration for half-maximal inhibition (IC50) in experiment [1] of 35.8 µM.
As to `O=C1OCCN1C(=O)C(Cc1ccco1)Sc1nc2cc(Cl)ccc2n1Cc1ccccc1` (configuration not stated), in experiment [1], inhibition was half-maximal at 14.9 µM (IC50).
Still for that read-out and setting: for `O=C1OCCN1C(=O)C(Cc1ccco1)Sc1nc2ccc(O)cc2n1Cc1ccccc1` (configuration not stated) the value was 55.8 µM; for `O=C1OCCN1C(=O)C(Cc1ccco1)Sc1nc2ccc(Cl)cc2n1Cc1ccccc1` (configuration not stated), 52.9 µM; for `COc1cc2c(cc1Cl)nc(SC(Cc1ccco1)C(=O)N1CCOC1=O)n2Cc1ccccc1` (configuration not stated), 27.7 µM.
Same read-out and setting: next, `O=C(CSc1nc2cc(Cl)ccc2n1Cc1ccccc1)N1CCOC1=O`: 62.2 µM; `Cc1ccc2c(c1)nc(SC(Cc1ccccc1)C(=O)N1CCOC1=O)n2Cc1ccccc1` (configuration not stated): 36.5 µM; `O=C(CSc1nc2cc(Cl)c(Cl)cc2n1Cc1ccccc1)N1CCOC1=O`: 29.5 µM.
Same read-out and setting: for `O=C1OCCN1C(=O)C(Cc1ccccc1)Sc1nc2cc(Cl)ccc2n1Cc1ccccc1` (configuration not stated) the value was 26.7 µM; for `CC(C)(C)c1ccc2c(c1)nc(SCC(=O)N1CCOC1=O)n2Cc1ccccc1`, 35.1 µM; for `Cc1ccc2c(c1)nc(SC(Cc1ccccc1)C(=O)N1CCNC1=O)n2Cc1ccccc1` (configuration not stated), 32.4 µM.
For the molecule `COc1cc2c(cc1Cl)nc(SCC(=O)N1CCOC1=O)n2Cc1ccccc1`, the 50% inhibitory concentration (IC50) in experiment [1] stood at 52.5 µM.
Still for that read-out and setting: next, `CC(C)(C)c1ccc2c(c1)nc(SC(Cc1ccccc1)C(=O)N1CCOC1=O)n2Cc1ccccc1` (configuration not stated): 29.5 µM; `O=C1OCCN1C(=O)C(Cc1ccco1)Sc1nc2cc(Cl)c(O)cc2n1Cc1ccccc1` (configuration not stated): 46.1 µM; `COc1ccc2nc(SC(Cc3ccco3)C(=O)N3CCOC3=O)n(Cc3ccccc3)c2c1` (configuration not stated): 53.9 µM.
The same measure, in the same setting: next, `O=C1OCCN1C(=O)C(Cc1ccco1)Sc1nc2cc(Cl)c(Cl)cc2n1Cc1ccccc1` (configuration not stated): 30.8 µM.
In the case of `COCCn1c(C(=O)NCC(O)c2ccccc2)nc2ccccc2c1=O` (configuration not stated), in experiment [2], the 50% inhibitory concentration (IC50) was 54 µM. For the same molecule, in experiment [3], the Activity was found to be 50%.
